Assay results taken from ChEMBL document CHEMBL4680181, “Identification of a 2,4-diaminopyrimidine scaffold targeting Trypanosoma brucei pteridine reductase 1 from the LIBRA compound library screening campaign” (Eur J Med Chem, 2020).
The source made the active and inactive calls. The rule behind the calls is not given here.

Legend:
[1] = tested on: Trypanosoma brucei; assay: Inhibition of Trypanosoma brucei PTR1 at 50 uM using H2B as substrate preincubated for 10 mins followed by NADPH addition and measured up to 50 mins relative to control; details: time min <=60
[2] = Inhibition of Trypanosoma brucei PTR1 using H2B as substrate preincubated for 10 mins followed by NADPH addition and measured up to 50 mins relative to control
In short: (§1)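 Purified recombinant LmPTR1 or TbPTR1 in a coupled enzyme assay. Nine-point dose response from 0.5 to 100 μM. IC50, pIC50 and Hill slope from a 4-parameter logistic fit. Ki derived by the competitive model Ki = IC50/((S/Km)+1).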

[3] = molecular target: T1, Pteridine reductase 1 (Leishmania major, UniProt Q01782); assay: Inhibition of Leishmania major PTR1 using H2B as substrate preincubated for 10 mins followed by NADPH addition and measured up to 50 mins relative to control; in short: as §1
T1 sequence (Q01782 whole entry): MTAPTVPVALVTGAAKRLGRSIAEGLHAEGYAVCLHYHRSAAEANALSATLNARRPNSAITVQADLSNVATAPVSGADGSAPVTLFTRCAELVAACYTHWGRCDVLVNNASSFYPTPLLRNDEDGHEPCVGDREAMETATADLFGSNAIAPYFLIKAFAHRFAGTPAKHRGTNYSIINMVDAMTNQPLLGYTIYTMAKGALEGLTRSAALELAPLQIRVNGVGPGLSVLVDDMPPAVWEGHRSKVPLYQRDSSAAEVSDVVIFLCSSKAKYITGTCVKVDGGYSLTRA

[4] = Selectivity ratio Ki for inhibition of inhibition of Leishmania major PTR1 to Ki for inhibition of Trypanosoma brucei PTR1
In short: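 Ki values for LmPTR1 and TbPTR1, each calculated from the coupled-assay IC50 with the competitive model Ki = IC50/((S/Km)+1).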

[5] = tested on: Trypanosoma brucei brucei; assay: Antitrypanosomal activity against bloodstream form of trypanosoma brucei brucei 427 assessed as reduction in parasitic growth after 72 hrs by resazurin staining based fluorescence assay; type: functional, organism-based
In short: (§2)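 T. brucei bloodstream forms in a modified resazurin-based growth assay. EC50 (concentration inhibiting growth by 50%) obtained by nonlinear regression. Combination wells contained 4 μM MTX (methotrexate); single-agent MTX was run at 4 μM. Single-concentration tests used 10, 1 or 0.1 μM of test compound.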

[6] = tested on: Trypanosoma brucei brucei; assay: Antitrypanosomal activity against bloodstream form of trypanosoma brucei brucei 427 assessed as inhibition of parasitic growth at 10 uM after 72 hrs in presence of MTX by resazurin staining based fluorescence assay relative to control; type: functional; details: for inhibition of growth at 10 µM: read-out: GI; in short: as §2
[7] = tested on: Trypanosoma brucei brucei; assay: Antitrypanosomal activity against bloodstream form of trypanosoma brucei brucei 427 assessed as inhibition of parasitic growth at 10 uM after 72 hrs by resazurin staining based fluorescence assay relative to control; type: functional; in short: as §2
[8] = tested on: Trypanosoma brucei brucei; assay: Antitrypanosomal activity against bloodstream form of trypanosoma brucei brucei 427 assessed as potentiation index at 10 uM after 72 hrs in presence of MTX by resazurin staining based fluorescence assay; type: functional
In short: (§3)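 Synergy index taken as the activity of test compound plus 4 μM MTX, divided by the summed activities of test compound alone and 4 μM MTX alone. Resazurin-based assay on T. brucei bloodstream forms.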

[9] = molecular target: hERG (KCNH2) (Homo sapiens, UniProt Q12809); assay: Inhibition of human ERG at 10 uM by fluorescence polarization assay relative to control
Chain of hERG (KCNH2) (Q12809 whole entry): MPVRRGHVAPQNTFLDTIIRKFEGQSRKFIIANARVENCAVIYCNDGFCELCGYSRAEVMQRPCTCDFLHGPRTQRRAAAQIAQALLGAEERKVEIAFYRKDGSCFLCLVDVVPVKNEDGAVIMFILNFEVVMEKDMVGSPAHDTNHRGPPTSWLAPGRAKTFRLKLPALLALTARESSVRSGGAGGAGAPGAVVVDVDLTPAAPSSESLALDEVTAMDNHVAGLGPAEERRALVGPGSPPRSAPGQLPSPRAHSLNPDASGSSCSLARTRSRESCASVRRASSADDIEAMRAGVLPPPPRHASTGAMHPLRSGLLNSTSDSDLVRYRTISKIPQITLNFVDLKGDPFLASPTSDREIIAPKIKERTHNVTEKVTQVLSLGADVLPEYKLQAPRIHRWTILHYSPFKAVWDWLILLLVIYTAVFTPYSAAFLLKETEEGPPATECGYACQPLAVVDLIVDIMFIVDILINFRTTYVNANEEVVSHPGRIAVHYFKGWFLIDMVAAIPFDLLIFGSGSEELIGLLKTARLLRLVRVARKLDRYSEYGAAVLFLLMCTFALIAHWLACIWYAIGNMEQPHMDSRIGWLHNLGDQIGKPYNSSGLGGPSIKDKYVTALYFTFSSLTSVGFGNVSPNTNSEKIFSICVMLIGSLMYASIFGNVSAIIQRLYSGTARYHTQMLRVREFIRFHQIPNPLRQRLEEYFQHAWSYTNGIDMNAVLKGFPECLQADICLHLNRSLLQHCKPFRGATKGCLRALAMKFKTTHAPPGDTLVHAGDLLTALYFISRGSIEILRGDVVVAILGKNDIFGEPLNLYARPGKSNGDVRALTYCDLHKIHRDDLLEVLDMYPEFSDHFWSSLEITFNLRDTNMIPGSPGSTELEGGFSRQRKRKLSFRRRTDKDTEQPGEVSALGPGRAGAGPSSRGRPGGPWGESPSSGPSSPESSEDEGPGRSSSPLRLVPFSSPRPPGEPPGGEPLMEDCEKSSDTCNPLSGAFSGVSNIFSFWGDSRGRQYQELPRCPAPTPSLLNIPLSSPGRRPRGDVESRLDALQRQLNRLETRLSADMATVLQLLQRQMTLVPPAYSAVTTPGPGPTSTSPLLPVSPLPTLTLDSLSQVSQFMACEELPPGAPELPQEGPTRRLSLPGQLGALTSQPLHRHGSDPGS
In short: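 hERG inhibition measured by fluorescence polarization (Predictor hERG assay), with compound at 10 μM.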

[10] = molecular target: CYP2D6 (Homo sapiens, UniProt P10635); assay: Inhibition of CYP2D6 (unknown origin) at 10 uM by P450-Glo assay relative to control; type: ADME
Chain of CYP2D6 (P10635 whole entry): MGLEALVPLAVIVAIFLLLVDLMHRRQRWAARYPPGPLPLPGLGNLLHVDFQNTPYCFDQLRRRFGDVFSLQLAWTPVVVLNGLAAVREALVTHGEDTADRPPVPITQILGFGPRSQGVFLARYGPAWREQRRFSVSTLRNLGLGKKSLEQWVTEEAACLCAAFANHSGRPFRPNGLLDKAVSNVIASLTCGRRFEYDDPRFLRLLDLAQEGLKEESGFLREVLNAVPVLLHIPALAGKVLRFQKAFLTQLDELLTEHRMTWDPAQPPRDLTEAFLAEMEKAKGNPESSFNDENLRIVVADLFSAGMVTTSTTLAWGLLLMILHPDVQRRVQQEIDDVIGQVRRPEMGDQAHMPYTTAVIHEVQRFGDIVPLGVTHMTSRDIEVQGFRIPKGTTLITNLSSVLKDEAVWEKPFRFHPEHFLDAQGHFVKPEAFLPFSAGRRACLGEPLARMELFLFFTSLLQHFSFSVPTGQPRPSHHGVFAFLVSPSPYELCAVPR
In short: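 CYP2D6 inhibition measured in the P450-Glo luminescent platform, with compound at 10 μM.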

[11] = Cytotoxicity against human A549 cells assessed as reduction in cell viability by Cell Titer-Glo assay; type: cell-based
In short: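 A549 cells from DSMZ, grown in DMEM with 10% v/v FCS, 100 μg/mL streptomycin and 100 U/mL penicillin G. Viability read by CellTiter-Glo luminescence of cellular ATP, which scales with cell number. GI50 reported.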

[12] = Cytotoxicity against human THP-1 cells assessed as reduction in cell viability by MTT assay; type: cell-based
[13] = tested on: Trypanosoma brucei brucei; assay: Antitrypanosomal activity against bloodstream form of trypanosoma brucei brucei 427 assessed as inhibition of parasitic growth at 0.1 uM after 72 hrs in presence of MTX by resazurin staining based fluorescence assay relative to control; type: functional; details: read-out: GI; in short: as §2
[14] = tested on: Trypanosoma brucei brucei; assay: Antitrypanosomal activity against bloodstream form of trypanosoma brucei brucei 427 assessed as inhibition of parasitic growth at 0.1 uM after 72 hrs by resazurin staining based fluorescence assay relative to control; type: functional, organism-based; in short: as §2
[15] = tested on: Trypanosoma brucei brucei; assay: Antitrypanosomal activity against bloodstream form of trypanosoma brucei brucei 427 assessed as potentiation index at 0.1 uM after 72 hrs in presence of MTX by resazurin staining based fluorescence assay; type: functional; in short: as §3
[16] = tested on: Trypanosoma brucei brucei; assay: Antitrypanosomal activity against bloodstream form of trypanosoma brucei brucei 427 assessed as inhibition of parasitic growth at 1 uM after 72 hrs in presence of MTX by resazurin staining based fluorescence assay relative to control; type: functional; details: read-out: GI; in short: as §2
[17] = tested on: Trypanosoma brucei brucei; assay: Antitrypanosomal activity against bloodstream form of trypanosoma brucei brucei 427 assessed as inhibition of parasitic growth at 1 uM after 72 hrs by resazurin staining based fluorescence assay relative to control; type: functional, organism-based; in short: as §2
[18] = tested on: Trypanosoma brucei brucei; assay: Antitrypanosomal activity against bloodstream form of trypanosoma brucei brucei 427 assessed as potentiation index at 1 uM after 72 hrs in presence of MTX by resazurin staining based fluorescence assay; type: functional; in short: as §3
[19] = tested on: Trypanosoma brucei brucei; assay: Antitrypanosomal activity against bloodstream form of trypanosoma brucei brucei 427 assessed as inhibition of parasitic growth at 4 uM after 72 hrs in presence of MTX by resazurin staining based fluorescence assay relative to control; type: functional; details: read-out: GI; in short: as §2
[20] = Trypanosoma brucei, 427, 72 h, read-out: IC50

| Compound | inhibition [1] [%] | Ki ([2]; read-out: Ki) [µM] | Ki [3] [µM] | IC50 [5] | IC50 [5, 20] [µM] | inhibition of growth at 10 µM [6] [%] | growth inhibition (GI) [7] | Activity_index [8] | inhibition of growth at 0.1 µM [13] [%] | growth inhibition (GI) [14] | Activity_index [15] | also measured |
| --- | --- | --- | --- | --- | --- | --- | --- | --- | --- | --- | --- | --- |
| O=C1CCCCCNCc2ccc(cc2)CNCCCCCC(=O)N(Cc2ccccc2)CCCCCCCCN1Cc1ccccc1 | > 85 | 1.7 | > 100 | – | 0.61 | – | – | – | 43 | inactive | 1.4 | IC50 [3]: > 100 µM |
| CN(Cc1cnc2nc(N)nc(N)c2n1)c1ccc(C(=O)N[C@@H](CCC(=O)O)C(=O)O)cc1 [METHOTREXATE] | – | – | – | – | – | – | – | – | – | – | – | inhibition of growth at 4 µM [19]: 19% |
| 4-(4-Methoxybenzylamino)2,6-diaminopyrimidine | – | – | – | – | – | – | inactive | – | – | – | – | growth inhibition (GI) [6]: 41%; Activity index [8]: 2.2 |
| Cl.Fc1ccc(N(CCNCCCc2ccccc2)c2ccc(F)cc2)cc1 | > 85 | 2.2 | > 100 | – | 2.45 | – | – | – | 46 | inactive | 1.1 | IC50 [3]: > 100 µM; Ratio Ki [4]: > 45 |
| Nc1cc(NCc2ccc(F)cc2)nc(N)n1 | – | 1.1 | > 100 | Not Active | – | 37 | inactive | 1.8 | – | – | – | inhibition at 10 µM [9]: > 50%; inhibition at 10 µM [10]: 30% |
| COc1ccccc1CNCc1ccc(CNCCCCCCCCCCCCNCc2ccc(CNCc3ccccc3OC)cc2)cc1 | > 85 | 0.2 | 37.2 | – | 0.27 | – | – | – | 46 | inactive | 1.1 | Ratio Ki [4]: 186 |
| Nc1cc(NCc2ccccc2)nc(N)n1 | – | 3.4 | > 100 | Not Active | – | 24 | inactive | 1.3 | – | – | – | inhibition at 10 µM [9]: > 50%; inhibition at 10 µM [10]: 30% |
| Oc1ccc(-c2ccc(-c3cc(O)cc(O)c3)c(-c3ccccc3)c2)cc1 | > 85 | > 100 | 5.7 | – | – | – | – | – | – | – | – | IC50 [2]: > 100 µM |

Now from value to compound, other results behind:

| inhibition [1] [%] | Ki ([2]; read-out: Ki) [µM] | Ki [3] [µM] | IC50 [5] | IC50 [5, 20] [µM] | Compound | inhibition of growth at 10 µM [6] [%] | growth inhibition (GI) [7] | Activity_index [8] | inhibition of growth at 0.1 µM [13] [%] | growth inhibition (GI) [14] | Activity_index [15] | also measured |
| --- | --- | --- | --- | --- | --- | --- | --- | --- | --- | --- | --- | --- |
| > 85 | 0.6 | > 100 | Not Active | – | Nc1cc(OCc2ccccc2)nc(N)n1 | 36 | inactive | 1.9 | – | – | – | IC50 [3]: > 100 µM; Ratio Ki [4]: > 167; inhibition at 10 µM [9]: < 30%; inhibition at 10 µM [10]: < 30%; GI50 [11]: > 60 µM; CC50 [12]: > 60 µM |
| – | 0.2 | 15.3 | – | 3.7 | Nc1cc(NCc2ccc(-c3ccccc3)cc2)nc(N)n1 | – | – | – | – | – | – | inhibition of growth at 1 µM [16]: 49%; inhibition of growth at 10 µM ([7]; read-out: GI): > 80%; growth inhibition (GI) [17]: Active; Activity_index [18]: 2.3; GI50 [11]: 28.6 µM; CC50 [12]: < 25 µM |
| – | – | > 100 | – | – | Nc1nc(NCc2ccccc2)cc(NCc2ccccc2)n1 | – | – | – | – | – | – | Ki [2]: Not Active; inhibition at 10 µM [9]: > 50% |
| > 85 | 4.9 | 12 | Not Active | – | Cn1cnc2c(N)nc(CCc3ccccc3)nc21 | 56 | – | 1.7 | – | – | – | – |
| – | 0.8 | > 100 | Not Active | – | COc1ccc(COc2cc(N)nc(N)n2)cc1 | 42 | inactive | 2.2 | – | – | – | – |
| > 85 | 1.6 | 19.2 | – | 0.56 | O=C1CCCCCNCc2ccc(cc2)-c2ccc(cc2)CNCCCCCC(=O)N(Cc2ccccc2)CCCCCCCCN1Cc1ccccc1 | – | – | – | 41 | inactive | 1.2 | – |
| > 85 | 1.6 | > 100 | Not Active | – | NCCCCCCN1CC[C@H]2COc3ccccc3[C@H]21 | 51 | inactive | 1.3 | – | – | – | IC50 [3]: > 100 µM; Ratio Ki [4]: > 62.5 |
| > 85 | 2.7 | 14.8 | – | 0.58 | O=C1CCCCCNCc2ccc(cc2)Cc2ccc(cc2)CNCCCCCC(=O)N(Cc2ccccc2)CCCCCCCCN1Cc1ccccc1 | – | – | – | 42 | inactive | 1.1 | – |
